Experimental data reported in PMC4788533 (Investigational new drugs, 2015).

Key:
[1] = assay type: in vivo, human; settings: PO BID, with cetuximab 250 mg/m^2 weekly following a 400 mg/m^2 load
[2] = solid formulation, orally twice daily; cited from earlier work
[3] = Selumetinib plasma pharmacokinetics; assay type: in vivo, human; settings: for Log (Cmax (ng/mL) – dose normalized) / Log(AUC 0-∞ (ng/mL × hr) – dose normalized): mean ± SD; for half-life: T ½
In short: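 Patients with refractory solid tumours or KRAS-mutant CRC took oral MEK inhibitor capsules fasting, with the morning dose ≥1 h before the anti-EGFR antibody (400 mg/m2 IV load, then 250 mg/m2 weekly; 28-day cycles). EDTA plasma was drawn at baseline and 0.5–12 h post-dose on C1D1, and assayed by validated LC-MS/MS (LOD 3.91 ng/ml). Analysis was noncompartmental. Dose levels 1–2 were pooled.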

[4] = system: ERK phosphorylation; settings: peripheral blood mononuclear cells and tumor biopsies; cited from earlier work
[5] = day 1 of cycle 1, dose level 1 (selumetinib 50mg), N=6, mean ± SD
[6] = day 1 of cycle 1, dose level 1 and 2 combined (N=10)
[7] = day 1 of cycle 1, dose level 2 (selumetinib 50mg), N=4, mean ± SD
[8] = day 1 of cycle 1, dose level 3 incl. expansion cohort (N=22)
[9] = human, plasma, oral, 50 mg, day 1 of cycle 1, dose level 1 (selumetinib 50mg), N=6, mean ± SD
[10] = human, plasma, oral, 50 mg, day 1 of cycle 1, dose level 2 (selumetinib 50mg), N=4, mean ± SD

Cn1cnc2c(F)c(Nc3ccc(Br)cc3Cl)c(C(=O)NOCCO)cc21 [selumetinib]
maximum tolerated dose of the combination, selumetinib part [1]: 75 mg
maximum tolerated dose (MTD) of selumetinib, single agent [2]: 75 mg
Cl/F [3, 5]: 23.9 ± 5.48 L/h
V/F [3, 5]: 76.9 ± 18.1 L
Log (Cmax (ng/mL) – dose normalized) [3, 6]: 3.19 ± 0.23
Log(AUC 0-∞ (ng/mL × hr) – dose normalized) [3, 6]: 4.23 ± 0.17
Cmax ([3]; day 1 of cycle 1, dose level 2 (selumetinib 50mg), N=4, geometric mean (CV)): 1143 (CV 0.28) ng/mL
Cl/F [3, 7]: 21.0 ± 2.53 L/h
V/F [3, 7]: 70.4 ± 19.7 L
Log (Cmax (ng/mL) – dose normalized) [3, 8]: 3.00 ± 0.43
Log(AUC 0-∞ (ng/mL × hr) – dose normalized) [3, 8]: 4.24 ± 0.54
AUC ([3]; human, plasma, oral): 3210 to 5200 ng·h/mL
AUC(0-inf) ([3]; human, plasma, oral, 50 mg, day 1 of cycle 1, dose level 1 (selumetinib 50mg), N=6, geometric mean (CV)): 3210 ng·h/mL
AUC(0-inf) ([3]; human, plasma, oral, 50 mg, day 1 of cycle 1, dose level 1 and 2 combined (50mg dose, N=10), geometric mean (CV)): 3450 ng·h/mL
AUC(0-inf) ([3]; human, plasma, oral, 50 mg, day 1 of cycle 1, dose level 2 (selumetinib 50mg), N=4, geometric mean (CV)): 3610 ng·h/mL
Cmax ([3]; human, plasma, oral, 50 mg, Cmax, day 1 of cycle 1, dose level 1 (selumetinib 50mg), N=6, geometric mean (CV)): 1320 ng/mL
half-life [3, 9]: 2.28 ± 0.55 h
half-life [3, 10]: 2.31 ± 0.55 h
Tmax [3, 9]: 1.13 ± 0.25 h
Tmax [3, 10]: 1.92 ± 1.28 h
ERK phosphorylation following selumetinib treatment [4]: Inhibition of ERK phosphorylation was observed
